Measurements from PubChem BioAssay AID463185 (Molecular Libraries Program, Specialized Chemistry Center, …, 2010).
Active and inactive are the calls of the source.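 How the source made its calls: active means IC50 at or below 10 µM; inactive means the rest.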

System: HeLa UbG76V-GFP reporter degradation, GFP imaging
Assay: inhibitors of p97-dependent reporter degradation, dose response, imaging, human cells (AID 463185)
In short: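 schedule = MG132 1 h, then compound chase imaged 70–170 min | assay system = UbG76V-GFP reporter HeLa cells | technique = cell imaging of GFP fluorescence, mean of about 500 cells | buffer or medium = 2.5% FBS medium plus cycloheximide 50 µg/mL | also added = MG132 4 µM pretreatment for reporter buildup before chase | control set = DMSO wells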

SMILES | IC50
Brc1cccc(CNc2nc(NCc3ccccc3)c3ccccc3n2)c1 | 1.3 µM
Nc1nc(CCl)nc(N2CCCc3ccccc32)n1 | 17 µM (inactive)
Cc1cccc(C)c1OCC(=O)OC/C(O)=C(/C#N)c1nc2ccccc2[nH]1 | 15 µM (inactive)
N#C/C(=C(\O)COC(=O)CCC(=O)c1ccc2c(c1)OCCO2)c1nc2ccccc2[nH]1 | 6.3 µM
N#C/C(=C(\O)COC(=O)CNc1ccc(C(F)(F)F)cc1[N+](=O)[O-])c1nc2ccccc2[nH]1 | 6.5 µM
Fc1cccc(CNc2nc(NCc3ccccc3)c3ccccc3n2)c1 | 1.1 µM
Clc1ccc(CNc2nc(NCc3ccccc3)c3ccccc3n2)cc1 | 3.3 µM
Cc1cccc(Nc2nc(N)nc(CCl)n2)c1C | 27 µM (inactive)
Nc1nc(CCl)nc(N2CCc3ccccc32)n1 | 10.4 µM (inactive)
FC(F)(F)c1cc(CNc2nc(NCc3ccccc3)c3ccccc3n2)ccc1Cl | 4.6 µM
N#C/C(=C(\O)COC(=O)COc1ccc(Cl)cc1)c1nc2ccccc2[nH]1 | 2.6 µM
CCCOc1ccc(C(=O)CCC(=O)OC/C(O)=C(/C#N)c2nc3ccccc3[nH]2)cc1 | 6.1 µM
Nc1nc(Nc2cccc(Cl)c2)nc(C(Cl)Cl)n1 | 13 µM (inactive)
N#C/C(=C(\O)COC(=O)C1COc2ccccc2O1)c1nc2ccccc2[nH]1 (stereo not drawn) | 10 µM
Clc1ccccc1CNc1nc(NCc2ccccc2)c2ccccc2n1 | 4.1 µM
COc1cccc(Nc2nc(N)nc(CCl)n2)c1 | 23 µM (inactive)
COc1cc([N+](=O)[O-])ccc1Nc1nc(N)nc(CCl)n1 | 22 µM (inactive)
Fc1ccccc1CNc1nc(NCc2ccccc2)c2ccccc2n1 | 3.4 µM
COc1ccccc1Nc1nc(N)nc(CCl)n1 | 21 µM (inactive)
N#C/C(=C(\O)COC(=O)c1ccccc1Cc1ccccc1)c1nc2ccccc2[nH]1 | 3.4 µM
Cc1ccc(CNc2nc(NCc3ccccc3)c3ccccc3n2)cc1 | 2.4 µM
Nc1nc(CCl)nc(Nc2ccc(F)cc2)n1 | 31 µM (inactive)
Clc1cccc(CNc2nc(NCc3ccccc3)c3ccccc3n2)c1 | 3.7 µM
COc1ccccc1CNc1nc(NCc2ccccc2)c2ccccc2n1 | 4.8 µM

SMILES | IC50
Nc1nc(CCl)nc(Nc2ccc(Cl)cc2)n1 | 8 µM
N#C/C(=C(\O)COC(=O)COc1cccc(Br)c1)c1nc2ccccc2[nH]1 | 5.9 µM
Cc1c(Cl)cccc1Nc1nc(N)nc(CCl)n1 | 5.9 µM
Clc1ccc(CNc2nc(NCc3ccccc3)c3ccccc3n2)cc1Cl | 4.6 µM
Cc1cccc(CNc2nc(NCc3ccccc3)c3ccccc3n2)c1 | 4.1 µM
Cc1ccccc1CNc1nc(NCc2ccccc2)c2ccccc2n1 | 10 µM
Cc1ccc(Nc2nc(N)nc(CCl)n2)cc1 | 26 µM (inactive)
Cc1cc(C)cc(OCC(=O)OC/C(O)=C(/C#N)c2nc3ccccc3[nH]2)c1 | 13 µM (inactive)
COc1cccc(CNc2nc(NCc3ccccc3)c3ccccc3n2)c1 | 1.7 µM
Fc1ccc(CNc2nc(NCc3ccccc3)c3ccccc3n2)cc1 | 2.8 µM
Nc1nc(CCl)nc(N(c2ccccc2)c2ccccc2)n1 | 10 µM
Brc1ccc(CNc2nc(NCc3ccccc3)c3ccccc3n2)cc1 | 6.7 µM
c1ccc(CNc2nc(NCc3ccccc3)c3ccccc3n2)cc1 | 2.3 µM
Nc1nc(CCl)nc(Nc2ccc(Cl)c(Cl)c2)n1 | 5.7 µM
FC(F)(F)c1ccc(CNc2nc(NCc3ccccc3)c3ccccc3n2)cc1 | 2.5 µM
Nc1nc(CCl)nc(Nc2cccc3ccccc23)n1 | 14 µM (inactive)
Cc1cc(OCC(=O)OC/C(O)=C(/C#N)c2nc3ccccc3[nH]2)ccc1Cl | 16 µM (inactive)
CC(C)c1ccc(Nc2nc(N)nc(CCl)n2)cc1 | 14 µM (inactive)
COc1ccc(CNc2nc(NCc3ccccc3)c3ccccc3n2)cc1 | 3.3 µM
CCc1ccc(Nc2nc(N)nc(CCl)n2)cc1 | 18 µM (inactive)
Nc1nc(CCl)nc(Nc2ccc(Oc3ccccc3)cc2)n1 | 3.7 µM
CN(c1ccccc1)c1nc(N)nc(CCl)n1 | 31 µM (inactive)
CCc1nc2ccccc2n1CC(=O)OC/C(O)=C(/C#N)c1nc2ccccc2[nH]1 | 7.2 µM
Brc1ccccc1CNc1nc(NCc2ccccc2)c2ccccc2n1 | 6.7 µM
